{"source": "ChEMBL document CHEMBL1649125", "about": "“Efficacy of the novel diamidine compound 2,5-Bis(4-amidinophenyl)- furan-bis-O-Methlylamidoxime (Pafuramidine, DB289) against Trypanosoma brucei rhodesiense infection in vervet monkeys after oral administration” (2009)", "key": {"[1]": {"system": "Trypanosoma brucei rhodesiense", "test": "Antitrypanosomal activity against Trypanosoma brucei rhodesiense infected in vervet monkey assessed as body weight change at 1 mg/kg, po administered on day 7 post infection for 5 days", "format": "functional", "procedure,_shortened": "(§1)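 Body weight change is given as percent of the mean preinfection weight (n=3 per group). It was recorded at day 0 p.t., day 28 p.t. and end point. Oral gavage was once daily: 5 days from day 7 p.i., or 10 days from day 28 p.i.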"}, "[2]": {"system": "Trypanosoma brucei rhodesiense", "test": "Antitrypanosomal activity against Trypanosoma brucei rhodesiense infected in vervet monkey assessed as body weight change at 10 mg/kg, po administered on day 7 post infection for 5 days", "format": "functional", "procedure,_shortened": "as §1"}, "[3]": {"system": "Trypanosoma brucei rhodesiense", "test": "Antitrypanosomal activity against Trypanosoma brucei rhodesiense infected in vervet monkey assessed as body weight change at 10 mg/kg, po administered on day 28 post infection for 10 days", "format": "functional", "procedure,_shortened": "as §1"}, "[4]": {"system": "Trypanosoma brucei rhodesiense", "test": "Antitrypanosomal activity against Trypanosoma brucei rhodesiense infected in vervet monkey 463 assessed as time to detect parasitemia at 1 mg/kg, po administered on day 7 post infection for 5 days", "format": "functional", "procedure,_shortened": "(§2)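 Parasitemia was monitored from 3 days p.i. in ear-prick or inguinal venous blood. Methods were wet-film microscopy (detection limit 10^5 trypanosomes/ml) and hematocrit centrifugation technique (detection limit 10^3 trypanosomes/ml). Drug was given once daily by oral gavage: 5 days from day 7 p.i., or 10 days from day 28 p.i.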"}, "[5]": {"system": "Trypanosoma brucei rhodesiense", "test": "Antitrypanosomal activity against Trypanosoma brucei rhodesiense infected in vervet monkey 463 assessed as time to detect CSF parasitosis at 1 mg/kg, po administered on day 7 post infection for 5 days measured after 7 to 14 days", "format": "functional, organism-based", "design": "dose 1 mg/kg", "procedure,_shortened": "(§3)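 Trypanosomes and white cells in free-flowing CSF were counted by hemocytometer. Negative CSF was centrifuged and re-examined. Samples still negative were inoculated at 0.2 ml intraperitoneally into two mice each. Drug was given once daily by oral gavage: 5 days from day 7 p.i., or 10 days from day 28 p.i.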"}, "[6]": {"system": "Trypanosoma brucei rhodesiense", "test": "Antitrypanosomal activity against Trypanosoma brucei rhodesiense infected in vervet monkey 463 assessed as time to detect CSF parasitosis at 1 mg/kg, po administered on day 7 post infection for 5 days measured after 14 to 21 days by microscopy", "format": "functional, organism-based", "design": "dose 1 mg/kg", "procedure,_shortened": "as §3"}, "[7]": {"system": "Trypanosoma brucei rhodesiense", "test": "Antitrypanosomal activity against Trypanosoma brucei rhodesiense infected in vervet monkey 484 assessed as time to detect parasitemia at 1 mg/kg, po administered on day 7 post infection for 5 days", "format": "functional, organism-based", "design": "dose 1 mg/kg", "procedure,_shortened": "as §2"}, "[8]": {"system": "Trypanosoma brucei rhodesiense", "test": "Antitrypanosomal activity against Trypanosoma brucei rhodesiense infected in vervet monkey 484 assessed as time to detect CSF parasitosis at 1 mg/kg, po administered on day 7 post infection for 5 days measured after 7 to 14 days", "format": "functional", "procedure,_shortened": "as §3"}, "[9]": {"system": "Trypanosoma brucei rhodesiense", "test": "Antitrypanosomal activity against Trypanosoma brucei rhodesiense infected in vervet monkey 484 assessed as time to detect CSF parasitosis at 1 mg/kg, po administered on day 7 post infection for 5 days measured after 14 to 21 days by microscopy", "format": "functional", "procedure,_shortened": "as §3"}, "[10]": {"system": "Trypanosoma brucei rhodesiense", "test": "Antitrypanosomal activity against Trypanosoma brucei rhodesiense infected in vervet monkey 482 assessed as time to detect parasitemia at 3 mg/kg, po administered on day 7 post infection for 5 days", "format": "functional", "procedure,_shortened": "as §2"}, "[11]": {"system": "Trypanosoma brucei rhodesiense", "test": "Antitrypanosomal activity against Trypanosoma brucei rhodesiense infected in vervet monkey 483 assessed as time to detect CSF parasitosis at 3 mg/kg, po administered on day 7 post infection for 5 days measured after 14 to 21 days by microscopy", "format": "functional", "procedure,_shortened": "as §3"}, "[12]": {"system": "Trypanosoma brucei rhodesiense", "test": "Antitrypanosomal activity against Trypanosoma brucei rhodesiense infected in vervet monkey 411 assessed as cure from infection at 3 mg/kg, po administered on day 7 post infection for 5 days", "format": "functional, organism-based", "design": "dose 3 mg/kg", "procedure,_shortened": "(§4)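 Vervet monkeys (n=3 per group), infected with T. b. rhodesiense KETRI 2537. Dosed by oral gavage with a suspension once daily for 5 consecutive days from day 7 p.i. Cure meant no trypanosomes over 180 days p.t. in blood (wet film, HCT) or CSF (hemocytometer, centrifugation), with mouse subinoculation of negative samples.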"}, "[13]": {"system": "Trypanosoma brucei rhodesiense", "test": "Antitrypanosomal activity against Trypanosoma brucei rhodesiense infected in vervet monkey 468 assessed as cure from infection at 10 mg/kg, po administered on day 7 post infection for 5 days", "format": "functional, organism-based", "design": "dose 10 mg/kg", "procedure,_shortened": "as §4"}, "[14]": {"system": "Trypanosoma brucei rhodesiense", "test": "Antitrypanosomal activity against Trypanosoma brucei rhodesiense infected in vervet monkey 486 assessed as cure from infection at 10 mg/kg, po administered on day 7 post infection for 5 days", "format": "functional, organism-based", "design": "dose 10 mg/kg", "procedure,_shortened": "as §4"}, "[15]": {"system": "Trypanosoma brucei rhodesiense", "test": "Antitrypanosomal activity against Trypanosoma brucei rhodesiense infected in vervet monkey 471 assessed as time to detect parasitemia at 10 mg/kg, po administered on day 14 post infection for 5 days", "format": "functional"}, "[16]": {"system": "Trypanosoma brucei rhodesiense", "test": "Antitrypanosomal activity against Trypanosoma brucei rhodesiense infected in vervet monkey 471 assessed as time to detect CSF parasitosis at 10 mg/kg, po administered on day 14 post infection for 5 days measured after 7 to 14 days", "format": "functional, organism-based", "design": "dose 10 mg/kg"}, "[17]": {"system": "Trypanosoma brucei rhodesiense", "test": "Antitrypanosomal activity against Trypanosoma brucei rhodesiense infected in vervet monkey 501 assessed as time to detect parasitemia in wet films of blood at 10 mg/kg, po administered on day 28 post infection for 10 days by hematocrit centrifugation technique", "format": "functional", "procedure,_shortened": "as §2"}, "[18]": {"system": "Trypanosoma brucei rhodesiense", "test": "Antitrypanosomal activity against Trypanosoma brucei rhodesiense infected in vervet monkey 520 assessed as time to detect CSF parasitosis at 10 mg/kg, po administered on day 28 post infection for 10 days measured after 7 to 14 days", "format": "functional", "procedure,_shortened": "as §3"}, "[19]": {"system": "Trypanosoma brucei rhodesiense", "test": "Antitrypanosomal activity against Trypanosoma brucei rhodesiense infected in vervet monkey assessed as body weight change at 1 mg/kg, po administered on day 7 post infection for 5 days measured on day 28 post treatment", "format": "functional", "settings": "in the assay text read “day 1 post treatment” for “day 28 post treatment”", "procedure,_shortened": "as §1"}, "[20]": {"system": "Trypanosoma brucei rhodesiense", "test": "Antitrypanosomal activity against Trypanosoma brucei rhodesiense infected in vervet monkey assessed as body weight change at 10 mg/kg, po administered on day 28 post infection for 10 days measured on day 28 post treatment", "format": "functional", "procedure,_shortened": "as §1"}, "[21]": {"system": "Trypanosoma brucei rhodesiense", "test": "Antitrypanosomal activity against Trypanosoma brucei rhodesiense infected in vervet monkey assessed as change in packed cell volume at 1 mg/kg, po administered on day 7 post infection for 5 days", "format": "functional", "procedure,_shortened": "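Packed cell volume change is given as percent of the mean preinfection PCV in 3 monkeys. It was recorded at day 0 p.t., day 28 p.t. and end point, after 5 daily oral gavage doses starting day 7 p.i.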"}, "[22]": {"system": "Trypanosoma brucei rhodesiense", "test": "Antitrypanosomal activity against Trypanosoma brucei rhodesiense infected in vervet monkey assessed as change in packed cell volume at 3 mg/kg, po administered on day 7 post infection for 5 days", "format": "functional", "procedure,_shortened": "(§5)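 Vervet monkeys, three per group, were infected intravenously with T. b. rhodesiense KETRI 2537. From day 7 p.i., a drug suspension was given by oral gavage once daily for 5 consecutive days. Packed cell volume was expressed as % change from the group's mean preinfection value. PCV was read at day 0 p.t., day 28 p.t. and endpoint, with follow-up to 180 days p.t.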"}, "[23]": {"system": "Trypanosoma brucei rhodesiense", "test": "Antitrypanosomal activity against Trypanosoma brucei rhodesiense infected in vervet monkey assessed as change in packed cell volume at 10 mg/kg, po administered on day 7 post infection for 5 days", "format": "functional", "procedure,_shortened": "as §5"}, "[24]": {"system": "Trypanosoma brucei rhodesiense", "test": "Antitrypanosomal activity against Trypanosoma brucei rhodesiense infected in vervet monkey assessed as change in packed cell volume at 1 mg/kg, po administered on day 7 post infection for 5 days measured on day 28 post treatment", "format": "functional", "procedure,_shortened": "as §5"}, "[25]": {"system": "Trypanosoma brucei rhodesiense", "test": "Antitrypanosomal activity against Trypanosoma brucei rhodesiense infected in vervet monkey assessed as change in packed cell volume at 3 mg/kg, po administered on day 7 post infection for 5 days measured on day 28 post treatment", "format": "functional", "procedure,_shortened": "as §5"}, "[26]": {"system": "Trypanosoma brucei rhodesiense", "test": "Antitrypanosomal activity against Trypanosoma brucei rhodesiense infected in vervet monkey assessed as change in packed cell volume at 10 mg/kg, po administered on day 7 post infection for 5 days measured on day 28 post treatment", "format": "functional", "procedure,_shortened": "as §5"}}, "note": "Active and inactive are the calls of the source. The rule behind the calls is not given here."}
{"compound": "CONC(=N)c1ccc(-c2ccc(-c3ccc(C(=N)NOC)cc3)o2)cc1", "note": "[PAFURAMIDINE]", "values": [{"measurement": "Activity", "setting": "[1]", "result": -2.2, "unit": "%"}, {"measurement": "Activity", "setting": "[2]", "result": -6.3, "unit": "%"}, {"measurement": "Activity", "setting": "[3]", "result": -10.5, "unit": "%"}, {"measurement": "Time", "setting": "[4]", "result": 7, "unit": "days"}, {"measurement": "Time", "setting": "[5]", "result": "inactive"}, {"measurement": "Time", "setting": "[6]", "result": "inactive"}, {"measurement": "Time", "setting": "[7]", "result": "inactive"}, {"measurement": "Time", "setting": "[8]", "result": 7, "unit": "days"}, {"measurement": "Time", "setting": "[9]", "result": 14, "unit": "days"}, {"measurement": "Time", "setting": "[10]", "result": 55, "unit": "days"}, {"measurement": "Time", "setting": "[11]", "result": 55, "unit": "days"}, {"measurement": "Time", "setting": "[12]", "result": "Active"}, {"measurement": "Time", "setting": "[13]", "result": "Active"}, {"measurement": "Time", "setting": "[14]", "result": "Active"}, {"measurement": "Time", "setting": "[15]", "result": 56, "unit": "days"}, {"measurement": "Time", "setting": "[16]", "result": "inactive"}, {"measurement": "Time", "setting": "[17]", "result": 73, "unit": "days"}, {"measurement": "Time", "setting": "[18]", "result": 119, "unit": "days"}, {"measurement": "Activity", "setting": "[19]", "result": -2.1, "unit": "%"}, {"measurement": "Activity", "setting": "[20]", "result": -8.1, "unit": "%"}, {"measurement": "Activity", "setting": "[21]", "result": -4.3, "unit": "%"}, {"measurement": "Activity", "setting": "[22]", "result": -9.4, "unit": "%"}, {"measurement": "Activity", "setting": "[23]", "result": -5.8, "unit": "%"}, {"measurement": "Activity", "setting": "[24]", "result": -17, "unit": "%"}, {"measurement": "Activity", "setting": "[25]", "result": -2.9, "unit": "%"}, {"measurement": "Activity", "setting": "[26]", "result": -1.6, "unit": "%"}]}
